Jurkat NFkB inh: lowers PMA/ionomycin-induced NF-kB signal in Jurkat cells; PMA/ionomycin-induced NF-kB luciferase reporter, luminescence; inhibition, % at 4 µM; hit rate 0.53% among 330,000; AID 435003; in the data active = inhibition above about 50%
GalR3 antagonist: antagonists of human GalR3; HEK293 GalR3-CNG cAMP membrane potential fluorescence; galR3 body fused to GalR1 C-terminus; O60755; inhibition, % at 3 µM; AID 651719; hit rate 0.44% among 360,000;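 active = inhibition above the screen-wide average plus 3 SD, cut at about 13% in these data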;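 also: forskolin and galanin both at EC90 stimulate the cells; cAMP rise reported by CNG channel membrane potential dye signal; 0% = forskolin plus galanin with DMSO and 100% = forskolin alone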
Target sequence (O60755 1-299 limits assumed): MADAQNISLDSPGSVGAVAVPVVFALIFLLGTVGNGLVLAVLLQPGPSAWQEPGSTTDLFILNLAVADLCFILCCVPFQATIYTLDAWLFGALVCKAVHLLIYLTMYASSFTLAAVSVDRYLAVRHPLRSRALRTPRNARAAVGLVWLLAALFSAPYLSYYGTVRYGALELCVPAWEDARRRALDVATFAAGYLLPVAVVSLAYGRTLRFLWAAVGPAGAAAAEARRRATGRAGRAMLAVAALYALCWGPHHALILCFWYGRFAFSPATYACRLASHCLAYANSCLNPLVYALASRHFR
GASC-1 inh: human JMJD2C demethylase inhibition | GST-JMJD2C(1-420) H3K9me3 demethylation, DELFIA europium | inhibition, % at 2.35 µM | hit rate 0.069% among 330,000 | AID 2099;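 active = more than half of a compound's replicate wells show inhibition beyond 50%, single wells judged on their own value; inconclusive = some, but no more than half, of replicates pass 50% inhibition; inactive = no replicate passes 50% inhibition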;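 also: signal counts dimethyl H3K9 product captured on neutravidin plate; 0% = median of DMSO wells and 100% = 0.3 times that DMSO median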
NR2E3 ag-1: NR2E3 (human) agonism | Q9Y5X4 | GST-NR2E3/biotin-RetCOR TR-FRET, 1536-well | inhibition of corepressor binding, % at 4.78 µM | hit rate 0.12% among 320,000;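 active = percent inhibition above the cutoff of mean plus 3 SD of all tested compounds, set per screening campaign, cut at about 20% in these data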;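 also: 0% = DMSO wells and 100% = biotin wells as full block of FRET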
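system = GST-tagged NR2E3 plus biotinylated RetCOR corepressor | input = 1.35 nM GST-NR2E3 | also added = 7 nM biotin-RetCOR | schedule = 5 h incubation at 4 °C | measured by = TR-FRET with europium anti-GST and streptavidin-D2, 340 nm excitation | read-out = percent loss of FRET ratio relative to control wells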
697 NFkB inh: lowers PMA/ionomycin-induced NF-kB signal in 697 B cells. hit rate 0.33% among 330,000. 697 B-cell NF-kB luciferase reporter, 16 h. inhibition, % at 4 µM; in the data active = inhibition above about 35%
NR2E3 ag-2: agonists of human NR2E3 nuclear receptor; Q9Y5X4; CHO-S Gal4-NCOR/VP16-NR2E3 two-hybrid, luciferase; inhibition of corepressor binding, % at 3.98 µM; hit rate 0.35% among 360,000;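 active = inhibition above the mean of all tested compounds plus 3 SD, cut at about 70% in these data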;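 also: 0% = DMSO with NR2E3 transfected cells and 100% = cells lacking NR2E3 construct; higher means lower luciferase signal from less NR2E3 corepressor binding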
NR2E3 agonist cf: NR2E3 (human) agonism, confirmation; shares compounds with NR2E3 ag-1; cell-free NR2E3 corepressor release, TR-FRET, 5 h; activation (reported as inhibition), % at 3.98 µM; hit rate 39% among 360; AID 2379; in the data active = activation above about 20%
PPARg-NCOR2 ag: releases PPARgamma from NCOR2 in NR2E3 counter-screen; shares compounds with NR2E3 ag-1; TR-FRET PPARg-NCOR2 coregulator interaction, biochemical; inhibition, % at 3.98 µM; hit rate 45% among 360; in the data active = inhibition above about 20%;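 also: 0% = DMSO vehicle and 100% = wells without protein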
Jurkat NFkB conf: inhibitors of the PMA/ionomycin-induced NF-kB reporter in Jurkat cells, retest; AID 435020; hit rate 27% among 2,700; inhibition, % at 4 µM; Jurkat NF-kB luciferase, 16 h; shares compounds with Jurkat NFkB inh;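 active = inhibition reaching about 45% at 4 µM in either replicate, limit read from the data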;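 also: plate controls were PMA/ionomycin stimulated DMSO wells for no effect and unstimulated DMSO wells for full effect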
697 NFkB conf: inhibitors of the PMA/ionomycin-induced NF-kB reporter in 697 B cells, retest | inhibition, % at 4 µM | hit rate 35% among 2,000 | 697 B-cell NF-kB luciferase, 16 h | shares compounds with 697 NFkB inh | AID 449746; in the data active = inhibition mostly above about 28%, no sharp cut-off; inactive = mostly below about 22%
Numbers without * were called inactive; ? = inconclusive; . = no result given. An excerpt weighted towards active compounds, which were near 1.5% of everything screened.

SMILES	Jurkat NFkB inh	GalR3 antagonist	GASC-1 inh	NR2E3 ag-1	697 NFkB inh	NR2E3 ag-2	NR2E3 agonist cf	PPARg-NCOR2 ag	others
O=c1oc2c(O)c(O)cc3c(=O)oc4c(O)c(O)cc1c4c23	.	.	.	38*	.	-14	34*	.
COc1ccc(NC(=S)Nc2ccc3nsnc3c2)cc1	-2	-11	1	29*	-47	-74	-9	-9
Cc1ccc(NC(=O)c2ccc(S(=O)(=O)N3CCCC3)cc2)nc1	-7	-3	-9	2	-20	-2	.	.
COc1ccc2nc(C)cc(SCC(=O)Nc3c(C)cc(C)cc3C)c2c1	6	-3	14	36*	-1	-17	-55	-55
CC(=O)c1cccc(NC(=O)N2CCC(c3nnc(SCC(N)=O)n3C)CC2)c1	-9	-5	27	2	2	-13	.	.
O=S(=O)(Nc1cccnc1)c1ccc(Br)c2ccccc12	-7	-2	10	30*	-16	14	17	21*
O=C1C(=Cc2cccs2)C(=O)c2ccccc21	1	-6	5	2	11	1	.	.
CCOc1cccc(C(=O)Nc2ccc3[nH]ncc3c2)c1	-151	-9	113	4	-27	-84	.	.	Jurkat NFkB conf=-63
Nc1ccc2c(c1)C(=O)C(=O)c1ccccc1-2	84*	1	19	20*	5	70	9	48*	Jurkat NFkB conf=24
Cc1ccc(S(=O)(=O)N2CCCCC2)cc1NC(=O)c1cc(F)c(F)c(F)c1F	-8	-7	-1	.	3	16	.	.
Cc1nn(-c2nc3ccccc3s2)c(N)c1-c1ccccc1	-165	3	-3	3	-232	-179	.	.	Jurkat NFkB conf=-118
N#Cc1ccccc1OCCCN1CCC(Cc2ccccc2)CC1	6	-12	-3	2	-8	-4	.	.
O=C(Nc1ccccn1)c1cc2cc([N+](=O)[O-])ccc2s1	-156	9	-5	-4	-10	-9	.	.	Jurkat NFkB conf=-95
O=C1C(=O)N(Cc2cccnc2)C(c2cccc(Br)c2)/C1=C(/O)c1ccc2c(c1)OCO2 (stereo not drawn)	-1	-2	3	47*	-3	-5	27*	31*
CC1Cc2nc(SCC(=O)Nc3nccs3)n(C)c(=O)c2S1 (stereo not drawn)	2	-2	-1	21*	-9	-13	-4	-7
COc1ccc(-c2noc(-c3ccccc3F)n2)cc1	-207	4	5	2	-287	-141	.	.	Jurkat NFkB conf=-106;697 NFkB conf=-234
Cc1c(C(=O)OC2CCC(C)CC2)[nH]c2c1C(=O)CCC2 (stereo not drawn)	-215	2	10	-2	-218	-134	.	.	Jurkat NFkB conf=-120
Cn1nc(-c2ccc(Cl)cc2)nc2c(=O)n(C)c(=O)nc1-2	28	.	?	37*	-316	.	32*	56*	697 NFkB conf=-293
CCN(CC(=O)NC(C)C)Cc1nc2c(Br)cc(Br)cc2c(=O)[nH]1	-2	3	9	55*	8	-27	56*	48*
NC(=O)c1ccccc1OCC(=O)Nc1ccc(Cl)c(Cl)c1	-187	-6	-18	0	-372	-131	.	.	Jurkat NFkB conf=-121;697 NFkB conf=-389
CC(=O)/C(=N/Nc1ccccc1)N1CCOCC1	1	-3	-12	-2	11	2	.	.
N#CC1(c2ccc(NC(=O)c3ccccc3F)cc2)CCCC1	-210	-9	-3	-2	-281	-148	.	.	Jurkat NFkB conf=-166;697 NFkB conf=-214
Cc1[nH]c(=O)n(C(C)C)c(=O)c1Br	.	-1	.	.	.	18	.	.
CN(C)CCN1C(=O)C(O)=C(C(=O)c2cc3ccccc3o2)C1c1cccc(Br)c1 (stereo not drawn)	-9	-3	12	36*	28	-3	36*	34*
COc1cccc(C(=O)Nc2ccc3ccccc3c2)c1	-172	0	-2	30*	-408	-140	2	-3	Jurkat NFkB conf=-109;697 NFkB conf=-366
SMILES	Jurkat NFkB inh	GalR3 antagonist	GASC-1 inh	NR2E3 ag-1	697 NFkB inh	NR2E3 ag-2	NR2E3 agonist cf	PPARg-NCOR2 ag	others
CSc1nc2c([nH]1)c(=S)n(C)c(=O)n2C	.	-3	.	.	.	33	.	.
N#CCCSc1ncnc2c1oc1ccccc12	3	2	1	21*	22	-12	-2	6
O=C(Nc1nc2ccccc2[nH]1)c1cccc(F)c1	-150	-8	11	2	-190	-160	.	.	Jurkat NFkB conf=-107
COCCCN1C(=O)C(O)=C(C(=O)c2ccc(C)o2)C1c1cccc(Br)c1 (stereo not drawn)	11	1	-2	45*	10	-32	20*	20*
O=C(O)c1cc2ccccc2c2cc(Br)ccc12	-3	-9	3	23*	21	-11	19	56*
CC1CCCN(C(=O)CSc2cnc3ccccc3n2)C1 (stereo not drawn)	-25	-7	-18	48*	-35	-56	14	11
CC(C)N(C(=O)Nc1ccc2nsnc2c1)C(C)C	34	-7	4	38*	-5	.	-13	-9
CC(C)(C)C(=O)O/N=C(\N)c1ccc(Oc2cc(Cl)cc(Cl)c2)c([N+](=O)[O-])c1	-10	-2	-4	-4	1	-28	.	.
CCN(CC)CCN1C(=O)C(O)=C(C(=O)c2cc3ccccc3o2)C1c1cccnc1 (stereo not drawn)	5	0	2	28*	-19	-27	27*	28*
Cc1nc2ccccc2nc1SCC(=O)N1CCC(C)CC1	13	-3	0	22*	-7	15	13	16
Cc1cc2nc(-c3ccc(NC(=O)C(C)C)cc3)oc2cc1C	-236	0	2	0	-405	-127	.	.	Jurkat NFkB conf=-151;697 NFkB conf=-353
Cc1ccc(C(=O)NCC(=O)NCC(c2cccs2)N(C)C)cc1C (stereo not drawn)	-13	-1	4	.	-31	-38	.	.

Bioassay records: PubChem, several laboratories
